ANO1 block – TMEM16A chloride channel inhibitors, primary screen, cell-based, HTS; AID 588511, 2011; 310,000 tested, 1.2% active; HEK293 TMEM16A/YFP iodide influx fluorescence, ionomycin; Anoctamin-1 (Mus musculus), Q8BHY3; normalized B-score (activity score, 25-100; higher = stronger inhibition) at 10 µM;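 active = ratio plate-corrected score three or more library SD toward inhibition, starting fluorescence score within five deviations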;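 also: score derived from kinetic fluorescence span divided by baseline fluorescence per well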
Target sequence (Q8BHY3 whole entry, looked up): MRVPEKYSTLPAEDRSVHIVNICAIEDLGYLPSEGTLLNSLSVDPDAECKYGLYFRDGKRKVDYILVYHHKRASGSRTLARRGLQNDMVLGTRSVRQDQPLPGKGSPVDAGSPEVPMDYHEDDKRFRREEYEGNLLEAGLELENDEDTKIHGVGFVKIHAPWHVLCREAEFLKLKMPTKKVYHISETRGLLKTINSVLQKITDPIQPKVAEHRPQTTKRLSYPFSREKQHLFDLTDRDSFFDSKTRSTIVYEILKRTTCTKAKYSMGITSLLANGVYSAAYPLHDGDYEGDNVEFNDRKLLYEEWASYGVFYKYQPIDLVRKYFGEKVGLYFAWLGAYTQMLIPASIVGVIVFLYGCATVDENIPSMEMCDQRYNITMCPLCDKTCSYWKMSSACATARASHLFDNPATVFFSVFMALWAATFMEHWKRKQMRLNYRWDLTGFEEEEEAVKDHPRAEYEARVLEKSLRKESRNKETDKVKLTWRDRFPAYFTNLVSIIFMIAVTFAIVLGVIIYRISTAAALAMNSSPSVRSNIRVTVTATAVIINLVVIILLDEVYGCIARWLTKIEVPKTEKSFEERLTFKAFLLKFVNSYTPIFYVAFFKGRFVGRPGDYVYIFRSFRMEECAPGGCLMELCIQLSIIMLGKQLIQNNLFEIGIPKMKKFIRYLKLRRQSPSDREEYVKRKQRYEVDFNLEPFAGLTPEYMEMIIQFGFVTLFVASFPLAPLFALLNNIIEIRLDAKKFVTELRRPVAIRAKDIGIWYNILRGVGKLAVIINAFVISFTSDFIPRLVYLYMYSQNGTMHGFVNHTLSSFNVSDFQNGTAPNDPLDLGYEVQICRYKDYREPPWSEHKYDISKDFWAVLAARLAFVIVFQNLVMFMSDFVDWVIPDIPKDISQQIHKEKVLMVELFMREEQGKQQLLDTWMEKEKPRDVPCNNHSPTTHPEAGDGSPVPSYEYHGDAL
Kir21 inh – inhibitors of mouse Kir2.1 inward-rectifier potassium channel; Inward rectifier potassium channel 2 (Mus musculus), P35561; HEK293-Kir2.1, FluxOR thallium flux fluorescence; hits give low values; B-score at 10 µM; 310,000 tested, 0.85% active;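 active = fluorescence ratio B-score at or below minus 3 SD of library scores, with starting-brightness B-score within 2 SD, cut at about -4.2 in these data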;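 also: channel flux triggered by added potassium and thallium sulfate stimulus; B-score of peak minus minimum fluorescence over baseline after thallium stimulus; more negative B-score means stronger Kir2.1 block with less thallium influx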
SR-BI DiI-HDL act – activators of SR-BI mediated DiI-HDL uptake, primary screen, ldlA[mSR-BI] CHO cells, DiI fluorescence. 3 h; 100 = double the neutral-control signal. activation, % at 12.5 µM. 320,000 tested, 0.096% active;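 active = mean replicate activation of at least 60% and every replicate at or above 60%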
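Test system: SR-BI-overexpressing, LDLR-lacking CHO cells; Medium: Ham's F12 with 0.5% BSA, HEPES 25 mM, pH 7.4; Schedule: 3 h, 37 °C; Technique: bottom-read fluorescence, 550/595 nm.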
FID counter – compounds displacing fluorescent DNA intercalator, primary screen, artefact control for HCV NS3 helicase inhibitor project, biochemical, FID fluorescence; DNA fluorescent intercalator displacement; inhibition, % at 7.9 µM; 290,000 tested, 0.17% active; in the data active = inhibition above about 37%;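 also: higher means more ethidium bromide displaced from hairpin DNA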
TMEM16A act – TMEM16A chloride channel activators or potentiators, primary screen, cell-based, HTS; B-score at 10 µM; 340,000 tested, 0.3% active; Anoctamin-1 (Mus musculus), Q8BHY3; AID 623877, 2012; HEK293 TMEM16A/YFP-H148Q/I152L, iodide quench fluorescence; hits give low values;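 active = fluorescence-ratio B-score plate-corrected deviation score at least 3 library SD below zero, with starting fluorescence score within 5 deviations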;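 also: channel opened by trigger with iodide after compound preincubation; score built on the fluorescence ratio of max minus min over baseline; more negative score means more quench and so TMEM16A activation or potentiation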
SR-BI DiI inh – inhibitors of SR-BI mediated HDL lipid uptake, primary screen, ldlA[mSR-BI] cells, fluorescence, single point. inhibition, % at 12.5 µM. 320,000 tested, 0.96% active. ldlA[mSR-BI] CHO cells, DiI-HDL uptake fluorescence, 3 h. Scavenger receptor class B member 1 (Mus musculus), Q61009;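 active = mean replicate inhibition of at least 70% and a set share of replicates each scoring 70 or more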
Hits are given with their value; 0 = inactive; - = no result shown. Shown are actives, neighbours in structure and some others; about 3% of the full set was active somewhere.

SMILES	ANO1 block	Kir21 inh	SR-BI DiI-HDL act	FID counter	TMEM16A act	SR-BI DiI inh
CN(Cc1ccccc1F)Cc1cc(=O)oc2cc(O)c(Cl)cc12	0	0	-	0	0	-
O=S(=O)(c1ccc(Cl)cc1)N1CCCC1c1nc2ccccc2s1 (configuration not stated)	0	-4.67	0	0	0	0
Cc1ccc(C#CC[N+]2(CC#Cc3ccc(C)cc3)CCCCC2)cc1	0	-6.81	0	0	0	0
CCOC(=O)Cc1nn(Cc2nc(-c3ccc(C)cc3)cs2)c(=O)c2ccccc12	25	0	0	0	0	0
COc1ccc(OCCCN2CCc3ccccc3C2)cc1	0	0	0	0	0	0
Cc1cccc(C)c1OCC(=O)Nc1cccc(NC(=O)c2ccco2)c1	100	0	0	0	0	0
C=CCCC(=O)Nc1ccc(Br)cn1	0	0	0	0	0	89.4
COc1ccc(S(=O)(=O)NN(C)c2ncc(C(F)(F)F)cc2Cl)cc1	0	-8	0	0	0	0
COc1cc2c(cc1OC)C(C)N(C(=O)c1ccc(Cl)c(S(=O)(=O)N3CCCCC3)c1)CC2 (configuration not stated)	0	0	0	0	0	0
O=C(Nc1ccnn1C1CCN(C(=O)c2cccc(Cl)c2)CC1)C1CC1	0	0	0	0	0	0
C#CCOCCOCCOCCNc1nc(N2CCN(C(=O)[C@H](Cc3ccc(O)cc3)n3cc([C@@H](N)CC(C)C)nn3)CC2)nc(N2CCN(C(=O)[C@H](Cc3cc4ccccc4[nH]3)n3cc([C@@H](N)CC(C)C)nn3)CC2)n1	0	0	-	37	-	-
COc1ccccc1CNS(=O)(=O)c1ccc(Br)s1	0	-4.98	0	0	0	0
CN(C)S(=O)(=O)c1cccc(NC(=O)/C=C/c2ccccc2[N+](=O)[O-])c1	0	0	0	0	0	75
COc1cc2[nH]c(C(=O)NCCc3ccccc3)cc2c(OC)c1OC	0	0	0	0	0	0
CCCC1NC(=S)N(C2CCCCC2)C1=O (configuration not stated)	0	0	0	0	0	0
COc1cccc(NC(=O)c2ccnc(N3CCC(C(=O)NCc4cc(OC)ccc4OC)CC3)c2)c1	0	0	0	0	0	79
CCOC(=O)c1c(Nc2ccc(Cl)cc2)sc(/C=C2\C=Nc3ccccc32)c1O	0	0	0	0	0	90.8
COc1cc(C(C)=O)ccc1OCC(=O)NCCCn1nc(C)cc1C	-	-	0	-	0	0
CC1(C)OC(c2ccccc2)=C/C(=C/C=N/NC(=O)c2ccncc2)O1	0	0	0	0	0	90
COc1cc(C(=O)NNC(=O)COc2cccc(F)c2)ccc1OCC(=O)N1CCOCC1	-	-	0	-	0	0
Cc1cc(C)c(C)c(S(=O)(=O)NCC(=O)O)c1C	0	0	0	0	0	0
CC12CN3CC(C)(CN(C1)C3c1ccc(Cl)cc1Cl)C2O (configuration not stated)	0	0	79	0	0	0
CCCc1nnc(NC(=O)C2CC(=O)N(C3CCCC3)C2)s1 (configuration not stated)	0	0	-	0	0	-
CN(C)c1ccc(C(=O)Nc2nc3c(s2)CCCC3)cc1	0	0	0	0	0	84.0
O=S(=O)(c1ccc(F)cc1)N1CCN(S(=O)(=O)c2ccc3c(c2)OCCO3)CC1	-	-	0	-	0	0
SMILES	ANO1 block	Kir21 inh	SR-BI DiI-HDL act	FID counter	TMEM16A act	SR-BI DiI inh
CCOc1ccc(NC(=O)CN(C)C(=O)C2CC(=O)N(c3ccc4c(c3)OCCO4)C2)cc1OCC (configuration not stated)	0	0	0	-	0	0
CCOc1ccc(C(=O)Nc2ccccc2N2CCOCC2)cc1	0	-	0	0	0	0
Cc1ccc2sc(N3CCN(C(=O)c4ccc([N+](=O)[O-])o4)CC3)nc2c1C	0	0	0	-	0	0
Cc1ccccc1OCc1nc2ccccc2c(=O)n1/N=C/c1cn[nH]c1-c1ccc(Br)cc1	0	0	0	0	0	0
COc1ccc2oc(=O)cc(CN3CCN(Cc4ccc(OC)c(OC)c4OC)CC3)c2c1	0	0	0	0	0	0
COc1ccc(-c2noc(-c3ccccc3C(=O)NCC3CCCO3)n2)cc1 (configuration not stated)	0	0	0	0	0	0
Cc1nc(NC(=O)c2ccccc2)sc1-c1csc(Nc2ccc(Cl)cc2)n1	0	0	-	0	-	-
CCOC(=O)c1c(C)c(C)n(Cc2cccc(OC)c2OC)c1C	0	0	0	0	0	0
CCN(CC)S(=O)(=O)c1cccc(-c2nnc(SCCCC(=O)c3ccccc3)o2)c1	0	0	0	0	0	0
CC(Oc1cccc(F)c1)C(=O)Nc1ccc(N2CCOCC2)cc1 (configuration not stated)	-	-	0	-	0	0
O=C(NCCc1ccccc1Cl)C1CCC(=O)N(C2CCCCCC2)C1 (configuration not stated)	0	0	0	0	0	0
CC(=O)Nc1cccc(NC(=O)/C=C/c2ccc(S(=O)(=O)N3CCOCC3)cc2)c1	-	-	0	-	0	0
COc1ccc2c(c1)C1NC(=S)NC(C)(O2)C1C(=O)Nc1ccc(Cl)cc1 (configuration not stated)	0	0	0	0	0	80
O=[N+]([O-])c1ccc(N/N=C/c2ccc(O)c(O)c2O)c(S(=O)(=O)N2CCOCC2)c1	-	0	0	0	0	108.1
Oc1ccccc1CN1CCN(C(O)(c2ccccc2)c2ccccc2)CC1	0	-7.3	0	0	0	0
CC(=O)NCCC(=O)Nc1sc2c(c1-c1nc3ccccc3[nH]1)CCCC2	0	0	0	0	0	0
Cc1nccn1CCN(C)Cc1cn(Cc2ccccc2)nc1-c1ccc2c(c1)OCO2	0	-5.5	0	0	0	0
O=C(N/N=C/c1cc(Br)c(O)c(Br)c1)c1cc2c(ccc3ccccc32)o1	100	0	0	0	0	0
Cc1ccc(/C=C/C(=O)c2ccccc(=O)c2O)cc1C	0	0	0	0	0	0
CCOC(=O)c1nnn(-c2nonc2N)c1CSc1ccccc1	0	0	0	0	0	0
NC(=O)c1c(NC(=O)COC(=O)c2ccc(O)c(Cl)c2)sc2c1CCCC2	-	-	0	-	0	0
COc1ccc(CN(C)C(=O)c2oc3ccccc3c2CSC)cc1F	0	0	0	0	0	0
COc1ccccc1C(=O)Nc1cc(Cl)ccc1-n1cncn1	0	0	0	0	0	0
Cc1ccc(Cl)c(OCC(=O)NCC(c2cccs2)N2CCOCC2)c1 (configuration not stated)	0	-7.8	0	-	0	0
CC(C)NC(=O)N(C)C[C@H]1Oc2c(NC(=O)C3CCCCC3)cccc2C(=O)N([C@H](C)CO)C[C@@H]1C	-	-	0	-	0	0
